From ChEMBL document CHEMBL4402599 (J Med Chem, 2020) come the findings set out here.

Data set [1] deals with Inositol 1,4,5-trisphosphate-gated calcium channel ITPR1 (Rattus norvegicus) (UniProt P29994). The data set can be described thus: Agonist activity at rat IP3R1 expressed in HEK cells assessed as increase in calcium release in cytosol by measuring fluorescence signal at 300 uM by Mag-Fluo4 dye based assay relative to control. The format is cell-based. The gist of the method: (§1)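 HEK-293 cells lacking all three IP3R subtypes (CRISPR), stably transfected with rat IP3R1 (S1 splice site absent), G418-selected monoclonal line. ER loaded with Mag-Fluo-4 AM (20 μM, 1 h, 22 °C), saponin-permeabilized, in Ca2+-free cytosol-like medium, pH 7.0, 220 nM free Ca2+. MgATP 1.5 mM loads stores, CPA 10 μM added, ligand 60 s later. Read-out is fluorescence at 485/520 nm, 20 °C. Release is % of (Ffull − Fempty). Hill fit; 5–11 experiments in duplicate.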
Inositol 1,4,5-trisphosphate-gated calcium channel ITPR1 (Rattus norvegicus), sequence (P29994 whole entry, looked up, canonical isoform): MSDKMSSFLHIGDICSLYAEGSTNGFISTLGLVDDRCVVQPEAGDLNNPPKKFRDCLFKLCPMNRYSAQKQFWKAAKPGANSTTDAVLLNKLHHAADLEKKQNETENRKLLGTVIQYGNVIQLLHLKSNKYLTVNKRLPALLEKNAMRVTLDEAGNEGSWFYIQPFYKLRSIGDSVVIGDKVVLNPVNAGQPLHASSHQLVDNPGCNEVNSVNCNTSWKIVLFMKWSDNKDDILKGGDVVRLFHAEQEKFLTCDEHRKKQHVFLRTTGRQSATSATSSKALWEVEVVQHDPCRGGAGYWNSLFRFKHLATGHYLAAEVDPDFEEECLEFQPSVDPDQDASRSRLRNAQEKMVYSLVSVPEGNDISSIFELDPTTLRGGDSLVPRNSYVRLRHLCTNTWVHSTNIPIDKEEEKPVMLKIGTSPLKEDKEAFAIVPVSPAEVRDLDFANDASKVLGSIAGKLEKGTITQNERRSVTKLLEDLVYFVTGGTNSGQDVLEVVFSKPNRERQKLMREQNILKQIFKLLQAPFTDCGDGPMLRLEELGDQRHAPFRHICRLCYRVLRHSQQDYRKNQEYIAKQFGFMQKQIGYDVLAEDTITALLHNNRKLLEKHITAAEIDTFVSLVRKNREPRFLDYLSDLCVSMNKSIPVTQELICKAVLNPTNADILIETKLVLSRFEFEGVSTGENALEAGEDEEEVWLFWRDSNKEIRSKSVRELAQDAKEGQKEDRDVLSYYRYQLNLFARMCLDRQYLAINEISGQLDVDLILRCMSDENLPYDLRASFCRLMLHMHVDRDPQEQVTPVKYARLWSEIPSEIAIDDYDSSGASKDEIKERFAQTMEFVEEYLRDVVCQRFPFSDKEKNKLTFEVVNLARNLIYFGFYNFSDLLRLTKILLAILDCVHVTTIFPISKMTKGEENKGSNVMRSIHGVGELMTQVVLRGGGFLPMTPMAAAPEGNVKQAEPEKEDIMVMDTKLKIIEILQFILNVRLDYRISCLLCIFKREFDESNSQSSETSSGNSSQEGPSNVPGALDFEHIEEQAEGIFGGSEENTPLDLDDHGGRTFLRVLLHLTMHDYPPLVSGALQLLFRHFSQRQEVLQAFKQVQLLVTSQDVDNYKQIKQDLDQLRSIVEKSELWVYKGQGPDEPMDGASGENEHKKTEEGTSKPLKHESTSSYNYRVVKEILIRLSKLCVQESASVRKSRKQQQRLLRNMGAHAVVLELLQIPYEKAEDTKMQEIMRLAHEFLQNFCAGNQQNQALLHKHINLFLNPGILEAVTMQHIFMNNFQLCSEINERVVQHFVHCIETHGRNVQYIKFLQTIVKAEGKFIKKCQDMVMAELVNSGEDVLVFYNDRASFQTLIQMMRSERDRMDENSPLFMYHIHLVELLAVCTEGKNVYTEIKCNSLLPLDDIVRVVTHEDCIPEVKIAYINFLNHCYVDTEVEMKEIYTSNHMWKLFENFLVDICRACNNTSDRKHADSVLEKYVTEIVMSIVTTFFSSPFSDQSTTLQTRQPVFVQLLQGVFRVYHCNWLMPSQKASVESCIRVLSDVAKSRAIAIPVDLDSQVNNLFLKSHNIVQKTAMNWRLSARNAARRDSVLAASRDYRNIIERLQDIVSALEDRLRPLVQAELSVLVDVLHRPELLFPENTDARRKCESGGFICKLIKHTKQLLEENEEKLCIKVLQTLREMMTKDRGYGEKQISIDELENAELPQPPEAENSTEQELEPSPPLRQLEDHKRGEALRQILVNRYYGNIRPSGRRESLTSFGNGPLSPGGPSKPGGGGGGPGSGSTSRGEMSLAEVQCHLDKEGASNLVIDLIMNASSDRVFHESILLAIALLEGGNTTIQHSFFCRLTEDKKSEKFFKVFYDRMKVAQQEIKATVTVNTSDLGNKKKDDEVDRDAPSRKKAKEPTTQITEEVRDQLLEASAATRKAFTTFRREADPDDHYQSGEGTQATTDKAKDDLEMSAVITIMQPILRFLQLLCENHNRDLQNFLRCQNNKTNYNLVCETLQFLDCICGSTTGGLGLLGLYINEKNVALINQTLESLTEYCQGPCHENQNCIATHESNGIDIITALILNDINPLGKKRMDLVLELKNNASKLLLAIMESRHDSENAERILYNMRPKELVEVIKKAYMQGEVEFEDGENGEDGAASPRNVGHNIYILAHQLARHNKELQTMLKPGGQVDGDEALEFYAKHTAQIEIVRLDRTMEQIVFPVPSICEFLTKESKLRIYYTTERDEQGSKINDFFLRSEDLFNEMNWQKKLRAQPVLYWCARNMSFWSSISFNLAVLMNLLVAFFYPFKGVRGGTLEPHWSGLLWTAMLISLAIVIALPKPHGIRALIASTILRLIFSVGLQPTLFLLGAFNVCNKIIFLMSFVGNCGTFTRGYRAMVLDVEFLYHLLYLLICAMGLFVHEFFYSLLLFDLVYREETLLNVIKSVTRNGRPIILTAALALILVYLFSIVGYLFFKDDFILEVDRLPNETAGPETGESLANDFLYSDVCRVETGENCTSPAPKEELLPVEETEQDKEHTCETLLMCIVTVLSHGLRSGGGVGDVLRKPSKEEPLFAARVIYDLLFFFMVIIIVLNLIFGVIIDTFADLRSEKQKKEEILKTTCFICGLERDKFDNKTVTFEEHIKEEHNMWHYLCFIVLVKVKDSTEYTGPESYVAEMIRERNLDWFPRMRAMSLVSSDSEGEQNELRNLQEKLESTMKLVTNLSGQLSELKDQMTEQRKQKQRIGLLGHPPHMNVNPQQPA

The target is the same in data set [2]. The data set can be described thus: Ratio of EC50 for agonist activity at rat IP3R1 expressed in HEK cells assessed as increase in calcium release in cytosol by measuring fluorescence signal by Mag-Fluo4 dye based assay to Kd for binding affinity to IP3R1 in Wistar rat cerebellar membrane. The format is cell-based. The gist of the method:
(§2)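 Ratio of EC50 from Mag-Fluo-4 Ca2+ release in permeabilized rat IP3R1-HEK cells to Kd from [3H]-IP3 competition with rat cerebellar membranes. Calculated from the difference of log values (pEC50 − pKd); given as mean with 95% CI.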

The target in data set [3] is T1, Inositol 1,4,5-trisphosphate-gated calcium channel ITPR1 (Rattus norvegicus, UniProt P29994). Kind of data set: Displacement of [3H]-IP3 from IP3R1 in Wistar rat cerebellar membrane measured after 5 mins by liquid scintillation counting method. The format is cell membranes, Cerebellum. (In general: In a radioligand displacement assay an active substance lowers the binding of a labelled ligand.)

Data set [4] addresses T1, Inositol 1,4,5-trisphosphate-gated calcium channel ITPR1. The data set can be described thus: Agonist activity at rat IP3R1 expressed in HEK cells assessed as increase in calcium release in cytosol by measuring fluorescence signal by Mag-Fluo4 dye based assay. The format is cell-based.
Data set [5] in a line: Drug degradation at 4 degree C measured after 3 weeks by 31P-NMR analysis. The format is physicochemical. As to conditions: read-out: Drug degradation.
A short description of data set [6]: Drug metabolism assessed as catalytic hydrogenolysis by measuring beta-D-glucopyranosyl 1,3,4-trisphosphate triethylammonium formation by 31P-NMR analysis.
In data set [7] the target is Inositol 1,4,5-trisphosphate-gated calcium channel ITPR1 (Rattus norvegicus) (UniProt P29994). The data set can be described thus: Ratio of EC39 for partial agonist activity at rat IP3R1 expressed in HEK cells assessed as increase in calcium release in cytosol by measuring fluorescence signal by Mag-Fluo4 dye based assay to Kd for binding affinity to IP3R1 in Wistar rat cerebellar membrane. The format is cell-based.

For data set [8] the target is unchanged. Kind of data set: Partial agonist activity at rat IP3R1 expressed in HEK cells assessed as increase in calcium release in cytosol by measuring fluorescence signal by Mag-Fluo4 dye based assay relative to inositol-1,4,5-triphosphate. The format is cell-based. The gist of the method: as §1
Data set [9] has as its target T1, Inositol 1,4,5-trisphosphate-gated calcium channel ITPR1. Kind of data set: Partial agonist activity at rat IP3R1 expressed in HEK cells assessed as increase in calcium release in cytosol by measuring fluorescence signal by Mag-Fluo4 dye based assay. The format is cell-based. A digest of the protocol: as §1
Data set [10] concerns the target Inositol 1,4,5-trisphosphate-gated calcium channel ITPR1 (Rattus norvegicus) (UniProt P29994). The data set can be described thus: Ratio of EC50 for partial agonist activity at rat IP3R1 expressed in HEK cells assessed as increase in calcium release in cytosol by measuring fluorescence signal by Mag-Fluo4 dye based assay to Kd for binding affinity to IP3R1 in Wistar rat cerebellar membrane. The format is cell-based. A digest of the protocol:
as §2

Data set [11] can be described thus: Stability of compound assessed as basic hydrolysis at pH 14 measured after 1 day by H-NMR spectroscopy. The format is physicochemical. As to conditions: buffer, pH 14, 24 h. The gist of the method:
(§3)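 Hydrolysis followed after 1 day at pH 1 or at pH 14.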

Data set [12] in a line: Stability of compound assessed as acidic hydrolysis at pH 1 measured after 1 day by H-NMR spectroscopy. The format is physicochemical. As to conditions: buffer, pH 1, 24 h. A digest of the protocol: as §3
The nature of data set [13]: Stability of compound assessed as basic hydrolysis at pH 10 measured after 1 week by H-NMR spectroscopy. The note with it: buffer, pH 10, 168 h. The format is physicochemical. The gist of the method:
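Kept at pH 10 for one week and checked for degradation.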

The nature of data set [14]: Stability of compound in D2O at pH 7 under room temperature measured after 2 months by H-NMR spectroscopy. The note with it: buffer, pH 7, 1461 h. The format is physicochemical. A digest of the protocol: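 Triethylammonium salt left in D2O at pH 7, room temperature; degradation followed over time.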
Data set [15] has as its target Inositol 1,4,5-trisphosphate-gated calcium channel ITPR1 (Rattus norvegicus) (UniProt P29994). The data set can be described thus: Agonist activity at rat IP3R1 expressed in HEK cells assessed as increase in calcium release in cytosol by measuring fluorescence signal by Mag-Fluo4 dye based assay relative to control. The format is cell-based. The gist of the method:
as §1

pEC50, pKd: −log10 of the molar value.

`CO[C@H]1O[C@H](COP(=O)(O)O)[C@@H](OP(=O)(O)O)[C@H](O)[C@H]1OP(=O)(O)O`: the Activity in data set [1] stood at 5.9%.
What is called pKd is the Kd on a negative log10 scale, so that one unit is a factor of ten. The term pEC50 denotes the EC50 on a negative log10 scale, so that one unit is a factor of ten. With `Nc1ncnc2c1ncn2[C@@H]1O[C@H](CO)[C@@H](O[C@H]2O[C@H](CO)[C@@H](OP(=O)(O)O)[C@H](OP(=O)(O)O)[C@H]2O)[C@H]1OP(=O)(O)O` [ADENOPHOSTIN A], the Ratio in data set [2] is 17. The pKd in data set [3] was 8.85. Further, the pEC50 in data set [4] was 7.62.
In the case of `O=P(OCc1ccccc1)(OCc1ccccc1)O[C@@H]1O[C@H](COCc2ccccc2)[C@@H](OP(=O)(OCc2ccccc2)OCc2ccccc2)[C@H](OP(=O)(OCc2ccccc2)OCc2ccccc2)[C@H]1OCc1ccccc1`, the degraded at 504 h in data set [5] turned out to be 30%. Further, the Drug metabolism entry in data set [6] is “Metabolite detected”.
Turning to `CO[C@@H]1O[C@@H](COP(=O)(O)O)[C@H](OP(=O)(O)O)[C@@H](O)[C@@H]1OP(=O)(O)O`, the Ratio amounted to 462 in data set [7] and 191 in [10]. Moreover, the pKd in data set [3] was 6.26. In data set [8], the Activity was 53.1%. For the same molecule, in data set [9], the pEC50 was 3.98.
Turning to `CCN(CC)CC.CCN(CC)CC.CCN(CC)CC.O=P(O)(O)O[C@@H]1O[C@H](CO)[C@@H](OP(=O)(O)O)[C@H](OP(=O)(O)O)[C@H]1O`, the Stability entry in data set [11] is on record as “Unstable”; in [12], “Unstable”; in [13], “Stable”; in [14], “Stable”. In addition, the Ratio in data set [2] worked out at 7. In addition, the negative logarithm of the Kd (pKd) in data set [3] was 7.95. Besides, the pEC50 in data set [4] is 7.10. Besides, the Activity in [15] is 75.2%.
For `CO[C@@H]1O[C@@H](COP(=O)(O)O)[C@H](O)[C@@H](OP(=O)(O)O)[C@@H]1OP(=O)(O)O`, the Ratio stood at 132 in [7] and 71 in [10]. Further, in data set [3], the pKd is 5.91. In addition, the Activity in [8] came to 56.2%. For the same molecule, the pEC50 in [9] is 4.06.
For the molecule `CCN(CC)CC.CCN(CC)CC.CCN(CC)CC.O=P(O)(O)O[C@H]1O[C@H](CO)[C@@H](OP(=O)(O)O)[C@H](OP(=O)(O)O)[C@H]1O`, the Stability result is on record as “Unstable” in data set [11], “Unstable” in data set [12], “Stable” in data set [13] and “Stable” in data set [14]. Moreover, the Ratio in data set [2] came out at 23. The pKd in data set [3] was 6.89. Moreover, the pEC50 in data set [4] was 5.53. Moreover, the Activity in data set [15] is 78.8%.
With `CO[C@H]1O[C@H](COP(=O)(O)O)[C@@H](O)[C@H](OP(=O)(O)O)[C@H]1OP(=O)(O)O`, in [1], the Activity was determined as 4.3%.
